The source made the active and inactive calls. The rule behind the calls is not given here.
How the values were obtained:
[1] = (§1) Cytotoxicity against African green monkey Vero cells at 400 uM after 3 days by haemocytometry; type: cell-based; details: chlorocebus sabaeus, Vero cells; read-out: INH
Method in brief: (§2)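 Uninfected Vero cells were seeded at 0.1 confluency in Dulbecco's medium with 10% fetal calf serum and incubated 1 day at 37 °C in 5% CO2. Compound was then added in growth medium. Duplicate flasks were harvested at once and then daily for 3 days by trypsin (0.125%)/EDTA (0.02%) for 15 min at 37 °C, dispersed, and stained with trypan blue. Cells were counted by haemocytometer.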

CCRF S-180 [2] = assay: Cytotoxicity against mouse S180 cells at 400 uM after 18 to 42 hrs relative to control; type: functional
Method in brief: (§3)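 Mouse sarcoma 180 suspension cultures in Fischer's medium with 10% horse serum, 37 °C, humidified 5% CO2 (generation time ~18 h). Compound was added to exponential-phase cells at ~2 × 10⁴ cells/mL. Increase in cell number was measured after 18 and 42 h. Percent inhibition was calculated relative to drug-free control.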

Vero [3] = assay: Cytotoxicity against African green monkey Vero cells at 1 uM after 3 days by haemocytometry; type: cell-based; details: chlorocebus sabaeus, 72 h; method in brief: as §2
Human alphaherpesvirus 1 [4] = assay: Antiviral activity against HSV1 CL101 infected in African green monkey Vero cells assessed as plaque forming unit at 400 uM after 40 hrs relative to control; type: functional; details: Human alphaherpesvirus 1, CL101, Vero
Method in brief: (§4)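 After 1 h adsorption at 37 °C, the inoculum was removed and cells washed with PBS. Compound was added in serum-supplemented medium and cultures incubated 40 h at 37 °C. Virus was released by one freeze–thaw and titrated by plaque assay on Vero cells. Percent inhibition was pfu relative to drug-free cultures.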

CCRF S-180 [5] = assay: Cytotoxicity against mouse S180 cells at 1 uM after 18 to 42 hrs relative to control; type: functional; method in brief: as §3
Human alphaherpesvirus 1 [6] = assay: Antiviral activity against HSV1 CL101 infected in African green monkey Vero cells assessed as plaque forming unit at 1 uM after 40 hrs relative to control; type: functional, organism-based; method in brief: as §4
Vero [7] = assay: as §1; type: cell-based; details: chlorocebus sabaeus, vero, 72 h, 400 µM; method in brief: as §2
CCRF S-180 [8] = assay: Cytotoxicity against mouse S180 cells at 200 uM after 18 to 42 hrs relative to control; type: functional, cell-based; method in brief: as §3
Vero [9] = assay: Cytotoxicity against African green monkey Vero cells at 200 uM after 3 days by haemocytometry; type: cell-based; details: chlorocebus sabaeus, 72 h
Human alphaherpesvirus 1 [10] = assay: Antiviral activity against HSV1 CL101 infected in African green monkey Vero cells assessed as plaque forming unit at 200 uM after 40 hrs relative to control; type: functional; details: Human alphaherpesvirus 1, CL101, Vero; method in brief: as §4
Human alphaherpesvirus 1 [11] = assay: Antiviral activity against HSV1 CL101 infected in African green monkey Vero cells assessed as plaque forming unit at 50 uM after 40 hrs relative to control; type: functional; details: Human alphaherpesvirus 1, CL101, Vero; method in brief: as §4
[12] = (§5) Cytotoxicity against African green monkey Vero cells at 50 uM after 3 days by haemocytometry; type: cell-based; details: chlorocebus sabaeus, Vero cells; read-out: INH; method in brief: as §2
CCRF S-180 [13] = assay: Cytotoxicity against mouse S180 cells at 50 uM after 18 to 42 hrs relative to control; type: functional; method in brief: as §3
Vero [14] = assay: Cytotoxicity against African green monkey Vero cells at 0.01 uM after 3 days by haemocytometry; type: cell-based; details: chlorocebus sabaeus, 72 h; method in brief: as §2
CCRF S-180 [15] = assay: Cytotoxicity against mouse S180 cells at 0.1 uM after 18 to 42 hrs relative to control; type: functional; method in brief: as §3
CCRF S-180 [16] = assay: Cytotoxicity against mouse S180 cells at 0.01 after 18 to 42 hrs relative to control; type: functional; method in brief: as §3
[17] = Cytotoxicity against African green monkey Vero cells at 0.1 uM after 3 days by haemocytometry; type: cell-based; details: chlorocebus sabaeus, read-out: INH; method in brief: as §2
Vero [18] = assay: as §5; type: cell-based; details: chlorocebus sabaeus, vero, 72 h, 50 µM; method in brief: as §2
Vero [19] = assay: Cytotoxicity against African green monkey Vero cells at 800 uM after 3 days by haemocytometry; type: cell-based; details: chlorocebus sabaeus, 72 h; method in brief: as §2
Vero [20] = assay: Cytotoxicity against African green monkey Vero cells at 1600 uM after 3 days by haemocytometry; type: cell-based; details: chlorocebus sabaeus, 72 h; method in brief: as §2
CCRF S-180 [21] = assay: Cytotoxicity against mouse S180 cells at 1600 uM after 18 to 42 hrs relative to control; type: functional, cell-based; method in brief: as §3

NC[C@H]1O[C@@H](n2cc(F)c(=O)[nH]c2=O)C[C@@H]1O
cytotoxicity at 72 h, 400 µM [1]: 100% | inhibition at 400 µM (CCRF S-180 [2]): 100% | Activity (Vero [3]): Non-toxic | inhibition at 400 µM (Human alphaherpesvirus 1 [4]): 85.6% | inhibition at 1 µM (CCRF S-180 [5]): 100% | inhibition (Human alphaherpesvirus 1 [6]): inactive

NC[C@H]1O[C@@H](n2cc(Cl)c(O)nc2=O)C[C@@H]1O
Activity (Vero [7]): Non-toxic | inhibition (CCRF S-180 [2]): inactive | inhibition at 400 µM (Human alphaherpesvirus 1 [4]): 74.3%

NC[C@H]1O[C@@H](n2cc(Br)c(O)nc2=O)C[C@@H]1O
inhibition (CCRF S-180 [8]): inactive | Activity (Vero [9]): Non-toxic | inhibition at 200 µM (Human alphaherpesvirus 1 [10]): 86.2%

[N-]=[N+]=NC[C@H]1O[C@@H](n2cc(F)c(O)nc2=O)C[C@@H]1O
cytotoxicity at 72 h, 400 µM [1]: 100% | inhibition at 400 µM (CCRF S-180 [2]): 100% | inhibition at 400 µM (Human alphaherpesvirus 1 [4]): 5%

[N-]=[N+]=NC[C@H]1O[C@@H](n2cc(I)c(N)nc2=O)C[C@@H]1O
inhibition (CCRF S-180 [8]): inactive | Activity (Vero [9]): Non-toxic | inhibition at 200 µM (Human alphaherpesvirus 1 [10]): 37.5%

O=c1[nH]c(=O)n([C@H]2C[C@H](O)[C@@H](CO)O2)cc1I [IDOXURIDINE]
inhibition at 50 µM (Human alphaherpesvirus 1 [11]): 99.5% | cytotoxicity at 72 h, 50 µM [12]: 100% | inhibition at 50 µM (CCRF S-180 [13]): 100%

O=c1[nH]c(=O)n([C@H]2C[C@H](O)[C@@H](CO)O2)cc1F [FLOXURIDINE]
cytotoxicity at 72 h, 400 µM [1]: 100% | inhibition at 400 µM (CCRF S-180 [2]): 100% | Activity (Vero [14]): Non-toxic | inhibition at 0.1 µM (CCRF S-180 [15]): 100% | inhibition at 400 µM (Human alphaherpesvirus 1 [4]): 84.3% | inhibition (INH) (CCRF S-180 [16]): 100% | cytotoxicity at 72 h, 0.1 µM [17]: 100%

Nc1nc(=O)n([C@H]2C[C@H](O)[C@@H](CO)O2)cc1I [IBACITABINE]
inhibition at 50 µM (Human alphaherpesvirus 1 [11]): 99.5% | Activity (Vero [18]): Non-toxic | Activity (Vero [19]): Non-toxic

NC[C@H]1O[C@@H](n2cc(I)c(N)nc2=O)C[C@@H]1O
Activity (Vero [20]): Non-toxic | Activity (Vero [7]): Non-toxic | inhibition (CCRF S-180 [2]): inactive | inhibition (CCRF S-180 [21]): inactive | inhibition at 400 µM (Human alphaherpesvirus 1 [4]): 92.8%
